Activity calls are given as the source filed them. The calls are words filed in the database; no cut-off is given here. Side chains are listed from the residue outwards. Peptide text beside a SMILES is read from it. * marks the point of attachment. X3 = O=c1ccn([C@@H]2O[C@H](COCCOCCN*)[C@@H](O)[C@H]2O)c(=O)[nH]1; X2 = O=c1ccn([C@@H]2O[C@H](COCCN*)[C@@H](O)[C@H]2O)c(=O)[nH]1; X1 = O=c1ccn([C@@H]2O[C@H](CN*)[C@@H](O)[C@H]2O)c(=O)[nH]1; X4 = O=C(c1cc(=O)[nH]c2ccccc12)*; 4Amb = NCc1ccc(C(=O)O)cc1
Molecular target: T1, UDP-N-acetylglucosamine--peptide N-acetylglucosaminyltransferase 110 kDa subunit (Homo sapiens) (UniProt O15294)
T1 sequence (whole entry): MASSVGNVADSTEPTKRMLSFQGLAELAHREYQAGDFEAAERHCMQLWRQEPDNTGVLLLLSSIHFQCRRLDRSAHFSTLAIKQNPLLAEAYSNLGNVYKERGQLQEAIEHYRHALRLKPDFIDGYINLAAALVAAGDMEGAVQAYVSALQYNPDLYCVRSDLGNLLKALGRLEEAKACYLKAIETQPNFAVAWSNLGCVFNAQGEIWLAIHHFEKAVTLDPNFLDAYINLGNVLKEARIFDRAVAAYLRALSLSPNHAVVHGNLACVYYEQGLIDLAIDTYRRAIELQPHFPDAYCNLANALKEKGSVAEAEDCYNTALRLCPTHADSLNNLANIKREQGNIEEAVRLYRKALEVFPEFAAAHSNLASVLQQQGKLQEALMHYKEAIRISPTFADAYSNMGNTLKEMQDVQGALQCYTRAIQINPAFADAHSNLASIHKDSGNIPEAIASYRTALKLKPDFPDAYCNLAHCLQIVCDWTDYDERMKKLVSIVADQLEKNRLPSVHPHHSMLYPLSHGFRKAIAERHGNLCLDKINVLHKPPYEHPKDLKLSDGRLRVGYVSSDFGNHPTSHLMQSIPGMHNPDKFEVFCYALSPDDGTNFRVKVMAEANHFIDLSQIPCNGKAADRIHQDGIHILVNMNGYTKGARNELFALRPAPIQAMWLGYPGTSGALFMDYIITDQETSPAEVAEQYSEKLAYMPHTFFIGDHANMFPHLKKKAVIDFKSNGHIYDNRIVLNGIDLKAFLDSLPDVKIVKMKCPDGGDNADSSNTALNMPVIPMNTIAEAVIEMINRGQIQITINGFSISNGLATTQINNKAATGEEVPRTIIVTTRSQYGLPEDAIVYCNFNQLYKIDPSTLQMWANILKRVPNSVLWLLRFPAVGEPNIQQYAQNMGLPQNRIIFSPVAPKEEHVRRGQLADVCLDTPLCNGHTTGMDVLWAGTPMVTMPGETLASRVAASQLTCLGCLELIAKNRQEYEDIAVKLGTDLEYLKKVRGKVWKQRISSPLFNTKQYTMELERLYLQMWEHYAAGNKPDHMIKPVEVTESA
Assay: Competitive inhibition of OGT (unknown origin) at 0.5 mM in presence of RBL_2_410_422 peptide by microarray analysis
Outline: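 Peptide microarray with immobilized RBL-2_410–422 as OGT acceptor; inhibitor peptide present at 0.5 mM, water in parallel control. O-GlcNAcylation followed in real time by FITC-labelled antibody binding to O-GlcNAcylated RBL-2_410–422.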

inhibition | Compound
Active | H-KENSPCVTPVATA-OH

Molecular target: T2, UDP-N-acetylglucosamine--peptide N-acetylglucosaminyltransferase 110 kDa subunit (Homo sapiens, UniProt O15294)
T2 sequence (O15294 whole entry): T1 sequence (whole entry)
Assay: Inhibition of OGT (unknown origin) using UDP-GlcNAc as substrate measured after 2 hrs by UDP-Glo luminescence assay

Compound | IC50
H-CVTPVATA-NH2 | 385 µM
CC(C)[C@H](NC(=O)[C@@H](N)CCCNC(=N)N)C(=O)N1CCC[C@H]1C(=O)N[C@@H](CO)C(=O)N[C@@H](CCC(=O)NC[C@H]1O[C@@H](n2ccc(=O)[nH]c2=O)[C@H](O)[C@@H]1O)C(=O)N[C@@H](CCC(N)=O)C(=O)N[C@@H](CO)C(N)=O (H-RVPSE(X1)QS-NH2) | > 1000 µM
CC(C)[C@H](NC(=O)[C@@H](N)CS)C(=O)N[C@H](C(=O)N1CCC[C@H]1C(=O)N[C@H](C(=O)N[C@@H](CCC(=O)NCCOCCOC[C@H]1O[C@@H](n2ccc(=O)[nH]c2=O)[C@H](O)[C@@H]1O)C(=O)N[C@H](C(=O)N[C@@H](C)C(N)=O)[C@@H](C)O)C(C)C)[C@@H](C)O (H-CVTPVE(X3)TA-NH2) | 493 µM

Results, then the compound that gave them:

IC50 | Compound
297 µM | CC(C)[C@H](NC(=O)[C@@H](N)CS)C(=O)N[C@H](C(=O)N1CCC[C@H]1C(=O)N[C@H](C(=O)N[C@@H](CCC(=O)NC[C@H]1O[C@@H](n2ccc(=O)[nH]c2=O)[C@H](O)[C@@H]1O)C(=O)N[C@H](C(=O)N[C@@H](C)C(N)=O)[C@@H](C)O)C(C)C)[C@@H](C)O (H-CVTPVE(X1)TA-NH2)
117 µM | CC(C)[C@H](NC(=O)[C@@H](N)CS)C(=O)N[C@H](C(=O)N1CCC[C@H]1C(=O)N[C@H](C(=O)N[C@@H](CCCCNC(=O)c1ccc(CNC(=O)c2cc(=O)[nH]c3ccccc23)cc1)C(=O)N[C@H](C(=O)N[C@@H](C)C(N)=O)[C@@H](C)O)C(C)C)[C@@H](C)O (H-CVTPVK([4Amb-X4])TA-NH2)
> 1000 µM | CC(C)[C@H](NC(=O)[C@@H](N)CS)C(=O)N[C@H](C(=O)N1CCC[C@H]1C(=O)N[C@H](C(=O)N[C@@H](CCC(=O)NCCOC[C@H]1O[C@@H](n2ccc(=O)[nH]c2=O)[C@H](O)[C@@H]1O)C(=O)N[C@H](C(=O)N[C@@H](C)C(N)=O)[C@@H](C)O)C(C)C)[C@@H](C)O (H-CVTPVE(X2)TA-NH2)
193 µM | H-RVPSAQS-NH2
> 1000 µM | CC(C)[C@H](NC(=O)[C@@H](N)CCCNC(=N)N)C(=O)N1CCC[C@H]1C(=O)N[C@@H](CO)C(=O)N[C@@H](CCC(=O)NCCOC[C@H]1O[C@@H](n2ccc(=O)[nH]c2=O)[C@H](O)[C@@H]1O)C(=O)N[C@@H](CCC(N)=O)C(=O)N[C@@H](CO)C(N)=O (H-RVPSE(X2)QS-NH2)

Molecular target: T1, UDP-N-acetylglucosamine--peptide N-acetylglucosaminyltransferase 110 kDa subunit (Homo sapiens)
Assay: Inhibition of OGT (unknown origin) at 1 mM using UDP-GlcNAc as substrate measured after 2 hrs by UDP-Glo luminescence assay relative to control
Outline: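 Single-point OGT inhibition at 1 mM, read by UDP-Glo glycosyltransferase assay (UDP released from UDP-GlcNAc donor).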

Compound | inhibition
O=C(O)c1cc(O)nc2ccccc12 | 90%
CCOC(=O)c1ccc(CNC(=O)c2cc(=O)[nH]c3ccccc23)cc1 | 90%
COc1ccc(CNC(=O)c2cc(=O)[nH]c3ccccc23)cc1OC | 90%
Nc1ccccc1CNC(=O)c1cc(=O)[nH]c2ccccc12 | 90%
O=C(O)CCNC(=O)c1ccc(NC(=O)c2cc(=O)[nH]c3ccccc23)cc1 | 90%
O=C(NCc1ccccc1Cl)c1cc(O)nc2ccccc12 | 90%
O=C(O)CNC(=O)c1cc(=O)[nH]c2ccccc12 | 90%
CC(C)(C)OC(=O)CNC(=O)c1cc(=O)[nH]c2ccccc12 | 90%
Nc1ccc(CNC(=O)c2cc(=O)[nH]c3ccccc23)cc1 | 90%
O=C(NCc1ccccc1)c1cc(O)nc2ccccc12 | 90%

Now from value to compound:

inhibition | Compound
90% | NS(=O)(=O)c1ccc(CNC(=O)c2cc(O)nc3ccccc23)cc1
90% | CCc1nnc(NC(=O)c2cc(=O)[nH]c3ccccc23)s1
90% | O=C(NCc1ccc2c(c1)OCCO2)c1cc(=O)[nH]c2ccccc12
90% | CCOC(=O)C1CCC(CNC(=O)c2cc(=O)[nH]c3ccccc23)CC1 (stereo unspecified)
90% | O=C(O)c1ccc(CNC(=O)c2cc(=O)[nH]c3ccccc23)cc1
90% | O=C(O)CCCNC(=O)c1cc(=O)[nH]c2ccccc12
90% | O=C(O)CCNC(=O)c1cc(=O)[nH]c2ccccc12
90% | CC(C)(C)OC(=O)CCNC(=O)c1cc(=O)[nH]c2ccccc12
90% | O=C(NCC1CCC(C(=O)O)CC1)c1cc(=O)[nH]c2ccccc12 (stereo unspecified)
90% | COc1ccc(CNC(=O)c2cc(=O)[nH]c3ccccc23)cc1
90% | CCNC(=O)CCNC(=O)c1ccc(NC(=O)c2cc(=O)[nH]c3ccccc23)cc1
90% | CCOC(=O)CCCNC(=O)c1cc(=O)[nH]c2ccccc12

— ChEMBL document CHEMBL4257518, “Inhibition of O-GlcNAc transferase (OGT) by peptidic hybrids” (Medchemcomm, 2018)
